Published values of several laboratories.
Lines come from different studies, so protocols differ.
Target: Serine/threonine-protein kinase DCLK1 (DCLK1, Homo sapiens, UniProt O15075)
Residues used in one study (O15075 1-740): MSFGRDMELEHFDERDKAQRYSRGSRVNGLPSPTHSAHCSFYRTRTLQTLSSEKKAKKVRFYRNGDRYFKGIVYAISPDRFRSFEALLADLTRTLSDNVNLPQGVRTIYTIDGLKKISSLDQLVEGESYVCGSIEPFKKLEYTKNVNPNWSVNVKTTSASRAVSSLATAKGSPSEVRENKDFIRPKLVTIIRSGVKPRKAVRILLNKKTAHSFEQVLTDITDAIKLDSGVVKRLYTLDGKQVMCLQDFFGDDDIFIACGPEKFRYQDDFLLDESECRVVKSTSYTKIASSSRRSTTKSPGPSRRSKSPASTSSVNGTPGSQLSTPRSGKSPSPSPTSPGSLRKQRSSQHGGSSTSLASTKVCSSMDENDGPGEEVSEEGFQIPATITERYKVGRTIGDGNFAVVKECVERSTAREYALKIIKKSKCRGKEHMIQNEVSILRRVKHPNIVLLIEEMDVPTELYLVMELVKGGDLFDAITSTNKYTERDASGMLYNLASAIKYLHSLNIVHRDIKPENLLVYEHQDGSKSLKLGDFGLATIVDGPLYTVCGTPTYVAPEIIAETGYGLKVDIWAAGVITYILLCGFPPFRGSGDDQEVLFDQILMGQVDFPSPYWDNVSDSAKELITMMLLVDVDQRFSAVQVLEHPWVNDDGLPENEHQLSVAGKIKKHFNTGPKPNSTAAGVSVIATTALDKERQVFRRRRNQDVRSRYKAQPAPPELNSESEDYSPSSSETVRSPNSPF

O=C(Nc1cnn(-c2csc(C(=O)NC3COC3)c2)c1)Nc1ccccc1Cl  remaining activity (enzyme activity; inhibitor; 5 µM): 99.2%
Nc1ncnc2occ(-c3ccc(NC(=O)Nc4cc(C(F)(F)F)ccc4F)cc3)c12  remaining signal (cell-free assay; inhibitor; 20 µM): 80%
Cn1c2c(Cl)c(Cl)ccc2c2cc[nH]c(=O)c21  ΔTm (thermal stability; DSF; 10 µM): -0.1 °C
O=C(CSc1nc2nccnc2c(=O)n1CCc1ccccc1)Nc1nccs1  inhibition (enzyme activity; inhibitor; 10 µM): 14%
CC(C)(O)[C@H]1CC[C@H](Nc2ccc3ncc(-c4cccc(C(F)(F)F)c4)n3n2)CC1  remaining activity (enzyme activity; inhibitor; 1 µM): 93.4%
CS(=O)(=O)Nc1cccc(-c2csc(NC(=O)CSc3nc4nccnc4c(=O)n3CCc3ccccc3)n2)c1  inhibition (enzyme activity; inhibitor; 10 µM): 1%
Cc1ccc(C(=O)Nc2ccc(CN3CCN(C)CC3)c(C(F)(F)F)c2)cc1C#Cc1cnc2cccnn12  remaining activity (enzyme activity; inhibitor; 23.5 nM): 93%
Cn1c2c(c3ccc(Cl)c(Cl)c31)C(C#N)C1(CCN(C(=O)OC(C)(C)C)CC1)NC2=O (racemic)  ΔTm (thermal stability; DSF; 10 µM): 0 °C
Cc1c(NC(=O)c2cc(C(N)=O)nc3cc(F)ccc23)c(C(F)(F)F)nn1Cc1ccc(C(C)(C)C)cc1  remaining binding (cell-free assay; competition with immobilised ligand; 1 µM): 91%
Cn1c2c(Cl)c(Cl)ccc2c2cc(N)[nH]c(=O)c21  ΔTm (thermal stability; DSF; 10 µM): 0.1 °C
CC(=O)N1CCC(c2ccc(C(=O)NC(=N)N)cc2C(F)(F)F)CC1  remaining binding (cell-free assay; competition with immobilised ligand; 1 µM): 100%
Cc1sc(C(=O)NC2COC2)cc1-n1cc(NC(=O)Nc2c(F)cccc2Cl)cn1  remaining activity (enzyme activity; inhibitor; 10 µM): 67.2%
Cn1c2c(c3ccc(Cl)c(Cl)c31)C(C#N)C1(CCOCC1)NC2=O (centres unmarked)  ΔTm (thermal stability; DSF; 10 µM): 0 °C
Nc1cnc(N2CCc3cc(S(=O)(=O)Nc4c(F)cc(Cl)cc4F)cc(N4CCCC4=O)c32)nc1  remaining binding (cell-free assay; competition with immobilised ligand; 1 µM): 100%
